Four molecules from PubChem BioAssay AID2434 (Vanderbilt High Throughput Screening Facility, 2010) can be followed below.

This assay deals with Muscarinic acetylcholine receptor M1 (Rattus norvegicus) (UniProt P08482). Briefly: leftward shift of ACh curve by M1 PAMs, mechanism study, cell-based, ACh fold-shift, calcium, CHO-K1 (AID 2434). The note with it: CHO-K1 rat M1, Fluo-4 calcium. In outline:
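Material: Fluo-4-loaded CHO-K1 cells expressing rat M1 muscarinic receptor; Probe or stimulus: Eight-point acetylcholine dilution series; Times: Fluo-4 loading 45–60 min, 37 °C; Signal: calcium mobilization by Fluo-4 fluorescence at 25 °C; Read-out: acetylcholine EC50 with compound compared to vehicle, variable-slope fits; Benchmarks: vehicle-only acetylcholine curve as reference, maximal acetylcholine response for normalization.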

Calls of active or inactive are those of the source.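 Rule for the calls: active = an acetylcholine EC50 could be fitted from its dose curve with compound present at 10 µM; inactive = the rest.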

Chain of Muscarinic acetylcholine receptor M1 (Rattus norvegicus) (P08482 whole entry, looked up): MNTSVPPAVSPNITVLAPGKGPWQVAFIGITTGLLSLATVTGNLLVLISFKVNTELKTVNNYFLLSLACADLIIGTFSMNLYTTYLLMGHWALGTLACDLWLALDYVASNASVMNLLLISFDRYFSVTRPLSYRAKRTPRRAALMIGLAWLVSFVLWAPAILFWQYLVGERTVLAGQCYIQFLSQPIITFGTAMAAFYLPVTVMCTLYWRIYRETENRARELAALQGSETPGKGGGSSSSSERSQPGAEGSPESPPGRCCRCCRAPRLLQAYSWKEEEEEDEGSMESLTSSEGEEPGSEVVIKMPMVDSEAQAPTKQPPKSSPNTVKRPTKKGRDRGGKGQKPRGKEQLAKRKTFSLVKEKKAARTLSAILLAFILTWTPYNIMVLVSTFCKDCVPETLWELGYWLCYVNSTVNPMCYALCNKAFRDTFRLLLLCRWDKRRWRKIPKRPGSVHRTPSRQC

As to `Cn1cc(-c2cc(F)c(CN3C(=O)C(=O)c4ccccc43)c(F)c2)cn1`, the outcome was inactive.
`Cc1cc(NC(=O)CS(=O)(=O)c2cn(Cc3cc(Br)ccc3F)c3ccccc23)no1`: the outcome was active.
For the molecule `Cn1cc(-c2ccc(CN3C(=O)C(=O)c4ccccc43)c(F)c2)cn1`, the outcome was inactive.
Consider `Cc1cc(NC(=O)CS(=O)(=O)c2cn(Cc3cccc(-c4cn[nH]c4)c3)c3cc(F)cc(F)c23)no1`, for which the outcome was active.
